We go through 11 compounds from ChEMBL document CHEMBL1139348, “Identification and optimization of a novel inhibitor of mitochondrial calpain 10” (J Med Chem, 2009).

Calls of active or inactive are those of the source. The rule behind the calls is not given here. Where a SMILES comes first, the peptide text is derived from it. The star is where a group is joined. X1 = COc1ccc(S*)cc1; SEt = CCS*

Test [1] is described as follows: Inhibition of calpain-10 in rabbit mitochondrial matrix fractions by spectrofluorimetry. Also noted: species or system Oryctolagus cuniculus. In short, it runs like this:
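Matrix fraction from Percoll/sucrose-purified rabbit renal cortical mitochondria, stored at -80°C. Matrix added to activity buffer, then inhibitor at various concentrations and sLLVY-AMC (50 µM); AMC hydrolysis followed spectrofluorometrically under linear conditions. IC50 from means of at least 3 separate experiments.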

For test [2], the species on record is Oryctolagus cuniculus. Nature of the test: Inhibition of calpain-10 in rabbit mitochondrial matrix fractions at 1 uM preincubated for 5 mins by spectrofluorimetry.
Test [3] is filed under the species Oryctolagus cuniculus. The test can be described thus: Inhibition of calpain-10 in rabbit mitochondrial matrix fractions at 1 uM preincubated for 5 mins in presence of 1 mM beta-mercaptoethanol by spectrofluorimetry. The essentials: (§1)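 Rabbit renal mitochondrial matrix preincubated 15 min with inhibitor (1 µM), activity on sLLVY-AMC measured 5 min; then BME (1 mM) or DTT (1 mM) added for 5 min and AMC release monitored for another 5 min. Mean and SE, n ≥ 3.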

For test [4], the species on record is Oryctolagus cuniculus. Nature of the test: Inhibition of calpain-10 in rabbit mitochondrial matrix fractions at 1 uM preincubated for 5 mins in presence of 1 mM dithiothreitol by spectrofluorimetry. The essentials: as §1

As a reminder, the IC50 is the concentration needed to halve the response being measured. A high value points to a need for much substance. For the compound `CSC[C@H](N)C(=O)N[C@@H](Cc1ccc(O)cc1)C(=O)NCC(=O)N[C@@H](C)C(=O)N[C@@H](CCCCN)C(=O)O` (H-C(Me)YGAK-OH), the 50% inhibitory concentration (IC50) in test [1] is greater than 100000 nM. The compound `CCSSC[C@H](N)C(=O)N[C@@H](Cc1ccc(O)cc1)C(=O)NCC(=O)N[C@@H](C)C(=O)N[C@@H](CCCCN)C(=O)O` (H-C(SEt)YGAK-OH) showed a half-inhibitory concentration (IC50) in test [1] of 2000 nM.

In the case of `COc1ccc(SSC[C@H](N)C(=O)N[C@@H](Cc2ccc(O)cc2)C(=O)NCC(=O)N[C@@H](C)C(=O)N[C@@H](CCCCN)C(=O)O)cc1` (H-C(X1)YGAK-OH), the IC50 in test [1] came out at 60 nM. Compound `C[C@H](NC(=O)CNC(=O)[C@H](C)NC(=O)[C@@H](N)CS)C(=O)N[C@@H](CCCCN)C(=O)O` (H-CAGAK-OH) gave an IC50 in test [1] of 2000 nM. Same read-out and setting: the result for `CC(C)[C@H](NC(=O)[C@@H](N)CS)C(=O)NCC(=O)N[C@@H](C)C(=O)N[C@@H](CCCCN)C(=O)O` (H-CVGAK-OH) reads greater than 40000 nM; that for `C[C@H](NC(=O)CNC(=O)[C@H](Cc1ccc(O)cc1)NC(=O)[C@@H](N)CS)C(=O)O` (H-CYGA-OH), greater than 100000 nM. The term inhibition denotes the change of the read-out against control, counted positive when it falls. Higher therefore signals a response far below the control. As to `C[C@H](NC(=O)CNC(=O)[C@H](Cc1ccc(O)cc1)NC(=O)[C@@H](N)CS)C(=O)N[C@@H](CCCCN)C(=O)O` (H-CYGAK-OH), in test [1], the IC50 was found to be 100 nM. In test [2], this compound had an inhibition of 90%. In addition, the result in test [3] and in test [4] was inactive. For the compound `N=C(N)NCCC[C@H](NC(=O)CNC(=O)[C@H](Cc1ccc(O)cc1)NC(=O)[C@@H](N)CS)C(=O)N[C@@H](CCCCN)C(=O)O` (H-CYGRK-OH), half-maximal inhibition in test [1] (IC50) was put at 240 nM.

Turning to `N=C(N)NCCC[C@H](NC(=O)CNC(=O)[C@H](Cc1ccc(O)cc1)NC(=O)[C@@H](N)CS)C(=O)N[C@@H](CCCCN)C(=O)N[C@@H](CCCCN)C(=O)O` (H-CYGRKK-OH), in test [1], the IC50 turned out to be 290 nM. In test [1], `C[C@H](NC(=O)CNC(=O)[C@@H](N)Cc1ccc(O)cc1)C(=O)N[C@@H](CCCCN)C(=O)O` (H-YGAK-OH) returned an IC50 greater than 100000 nM. `CCCC[C@@H](C=O)NC(=O)[C@H](CC(C)C)NC(=O)OCc1ccccc1` [CALPEPTIN] came in with an IC50 in test [1] of 4 nM. This lies in the single-digit nanomolar range.
